In brackets after ≈: the same amount, converted by molar mass. Activity calls are given as the source filed them. The rule behind the calls is not given here.
Key:
Nucleic Acid [1] = test: Inhibitory activity against DNA polymerase III (DNA pol III) of Staphylococcus aureus at a concentration of 500 uM; type: nucleic-acid assay
How it was run: (§1)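 S. aureus pol III was PCR-cloned into pET15, expressed in BL21 (1 mM IPTG), and purified on HiTrapQ then HiTrap Blue. Enzyme-started, it ran 30 min at 30 °C and was stopped with cold TCA/NaPPi. Incorporation was read by filter capture and scintillation counting.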

Nucleic Acid [2] = test: Inhibitory activity against DNA polymerase III (DNA pol III) of Staphylococcus aureus at a concentration of 500 uM; NA means Inactive; type: nucleic-acid assay; how it was run: as §1
Staphylococcus aureus = test: Antibacterial activity against Staphylococcus aureus; type: functional
How it was run: (§2)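 Broth microdilution MIC against B. subtilis F2, E. faecium RLA-1, S. aureus MB2865 and S. pneumoniae MCL5350. Compounds were DMSO stocks, serially 2-fold diluted from 100 μM final, at 5% final DMSO, with a DMSO vehicle control. Wells were inoculated from cultures diluted in PBS and incubated overnight at 37 °C. MIC was scored visually as the lowest concentration preventing growth.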

Nucleic Acid [3] = test: Inhibitory activity against DNA polymerase III (DNA pol III) of Staphylococcus aureus; type: nucleic-acid assay; how it was run: as §1
Enterococcus faecium = test: Antibacterial activity against Enterococcus faecium; type: functional; how it was run: as §2
Streptococcus pneumoniae = test: Antibacterial activity against Streptococcus pneumoniae; type: functional; how it was run: as §2
Bacillus subtilis = test: Antibacterial activity against Bacillus subtilis; type: functional; how it was run: as §2

SMILES | inhibition (Nucleic Acid [1]) [%] | IC50 (Nucleic Acid [3]) [µM] | MIC (Streptococcus pneumoniae) [µg/mL] | MIC (Bacillus subtilis) [µg/mL] | other results
Oc1[nH]c(NCc2ccccc2)nc2nncc1-2 | 32 |  |  |  | 
COc1ccc(CNc2nc(O)c3c[nH]nc3n2)cc1 | 10 |  |  |  | 
Oc1[nH]c(NCc2ccccc2Cl)nc2nncc1-2 |  |  |  |  | NA (Nucleic Acid [2]): inactive
Cc1ccc(Nc2nc(O)c3c[nH]nc3n2)cc1I | 86 | 71 | 9 (≈ 24.5 µM) | 9 (≈ 24.5 µM) | MIC (Staphylococcus aureus): 9 µg/mL (≈ 24.5 µM); MIC (Enterococcus faecium): 18 µg/mL (≈ 49 µM)
Cc1ccc(Nc2nc(O)c3c[nH]nc3n2)cc1C | 36 |  | 26 (≈ 102 µM) | 13 (≈ 50.9 µM) | 
Oc1[nH]c(NCc2ccc(Cl)c(Cl)c2)nc2nncc1-2 | 58 | 108 |  |  | 
Cc1ccc(Nc2nc(O)c3c[nH]nc3n2)cc1Br | 69 | 129 | 8 (≈ 25 µM) | 8 (≈ 25 µM) | MIC (Staphylococcus aureus): 8 µg/mL (≈ 25 µM); MIC (Enterococcus faecium): 16 µg/mL (≈ 50 µM)
CC(C)c1ccc(CNc2nc(O)c3c[nH]nc3n2)cc1 |  |  |  |  | NA (Nucleic Acid [2]): inactive
Oc1[nH]c(NCc2ccc(F)c(Cl)c2)nc2nncc1-2 | 24 |  |  |  | 
COc1cccc(CNc2nc(O)c3c[nH]nc3n2)c1 |  |  |  |  | NA (Nucleic Acid [2]): inactive
Oc1[nH]c(NCc2cccc(C(F)(F)F)c2)nc2nncc1-2 |  |  |  |  | NA (Nucleic Acid [2]): inactive
Oc1[nH]c(NCc2ccc(Br)cc2)nc2nncc1-2 | 23 |  |  |  | 
Cc1ccc(CNc2nc(O)c3c[nH]nc3n2)c(C)c1 |  |  |  |  | inhibition (Nucleic Acid [2]): 12%
CCc1cc(Nc2nc(O)c3c[nH]nc3n2)ccc1C | 88 | 68 | 13 (≈ 48.3 µM) | 7 (≈ 26 µM) | MIC (Staphylococcus aureus): 27 µg/mL (≈ 100 µM); MIC (Enterococcus faecium): 13 µg/mL (≈ 48.3 µM)
Cc1ccc(Nc2nc(O)c3c[nH]nc3n2)cc1Cl | 62 | 214 | 14 (≈ 50.8 µM) | 7 (≈ 25.4 µM) | MIC (Staphylococcus aureus): 14 µg/mL (≈ 50.8 µM); MIC (Enterococcus faecium): 28 µg/mL (≈ 102 µM)

Reference: ChEMBL document CHEMBL1145030, “Novel pyrazolo[3,4-d]pyrimidine-based inhibitors of Staphlococcus aureus DNA polymerase III: design, synthesis, and biological evaluation” (J Med Chem, 2003)
